Data as given in ChEMBL document CHEMBL1649269, “In vitro activities of three new dihydrofolate reductase inhibitors against clinical isolates of gram-positive bacteria” (2009).
Converted amounts (≈) assume the structure as drawn.

Tests used:
[1] = test system: Streptococcus pneumoniae; assay: Antimicrobial activity against Streptococcus pneumoniae assessed as susceptible isolates by agar dilution method; assay type: functional
How it was run: (§1)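 Clinical isolates of beta-hemolytic streptococci, S. mitis and S. pneumoniae were tested by CLSI methodology, with Mueller-Hinton medium supplemented with 5% lysed horse blood. S. aureus ATCC 29213 and S. pneumoniae ATCC 49619 served as control strains. The percentage of susceptible isolates was derived from CLSI breakpoints.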

[2] = Antimicrobial activity against Group C Streptococcus by agar dilution method; assay type: functional; conditions: Streptococcus sp. 'group C'; how it was run: as §1
[3] = test system: Streptococcus sp. 'group B'; assay: Antimicrobial activity against Group B Streptococcus assessed as susceptible isolates by agar dilution method; assay type: functional; how it was run: as §1
[4] = Antimicrobial activity against Group G Streptococcus assessed as susceptible isolates by agar dilution method; assay type: functional, Streptococcus sp. 'group G'; how it was run: as §1
[5] = Antimicrobial activity against Group C Streptococcus assessed as susceptible isolates by agar dilution method; assay type: functional, Streptococcus sp. 'group C'; how it was run: as §1
[6] = test system: Streptococcus pneumoniae; assay: Antimicrobial activity against Streptococcus pneumoniae by agar dilution method; assay type: functional; how it was run: as §1
[7] = test system: Streptococcus sp. 'group A'; assay: Antimicrobial activity against Group A Streptococcus assessed as susceptible isolates by agar dilution method; assay type: functional; how it was run: as §1
[8] = test system: Corynebacterium sp.; assay: Antimicrobial activity against Corynebacterium spp. by agar dilution method; assay type: functional
[9] = test system: Streptococcus sp. 'group B'; assay: Antimicrobial activity against Group B Streptococcus by agar dilution method; assay type: functional; how it was run: as §1
[10] = test system: Streptococcus mitis; assay: Antimicrobial activity against Streptococcus mitis by broth dilution method
[11] = test system: Staphylococcus aureus; assay: Antimicrobial activity against methicillin-sensitive Staphylococcus aureus assessed as susceptible isolates by agar dilution method; assay type: functional
How it was run: (§2)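 MICs against clinical MRSA or MSSA isolates by CLSI agar dilution, with S. aureus ATCC 29213 as control strain. Percentage of susceptible isolates was calculated from the MICs using CLSI breakpoints.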

[12] = test system: Listeria monocytogenes; assay: Antimicrobial activity against Listeria monocytogenes by agar dilution method; assay type: functional
How it was run: (§3)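 CLSI agar dilution MIC testing of clinical isolates of staphylococci and Listeria. S. aureus ATCC 29213 and S. pneumoniae ATCC 49619 served as control strains. The percentage of susceptible isolates was calculated from CLSI breakpoints.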

[13] = test system: Staphylococcus aureus; assay: Antimicrobial activity against methicillin-resistant Staphylococcus aureus by agar dilution method; assay type: functional; how it was run: as §2
[14] = test system: Staphylococcus aureus; assay: Antimicrobial activity against Heterovancomycin-resistant Staphylococcus aureus by agar dilution method; assay type: functional
How it was run: (§4)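 Clinical S. aureus isolates classed as hVISA or VISA by population analysis profiling. MICs by CLSI agar dilution, with S. aureus ATCC 29213 as control strain.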

[15] = test system: Staphylococcus aureus; assay: Antimicrobial activity against vancomycin-resistant Staphylococcus aureus by agar dilution method; assay type: functional; how it was run: as §4
[16] = test system: Streptococcus sp. 'group A'; assay: Antimicrobial activity against Group A Streptococcus by agar dilution method; assay type: functional; how it was run: as §1
[17] = test system: Staphylococcus aureus; assay: Antimicrobial activity against methicillin-sensitive Staphylococcus aureus by agar dilution method; assay type: functional; how it was run: as §2
[18] = test system: Staphylococcus; assay: Antimicrobial activity against Coagulase-negative Staphylococcus by agar dilution method; assay type: functional; how it was run: as §3
[19] = Antimicrobial activity against Group G Streptococcus by agar dilution method; assay type: functional; conditions: Streptococcus sp. 'group G'; how it was run: as §1
[20] = test system: Staphylococcus; assay: Antimicrobial activity against Coagulase-negative Staphylococcus assessed as susceptible isolates by agar dilution method; assay type: functional; how it was run: as §3
[21] = test system: Staphylococcus aureus; assay: Antimicrobial activity against vancomycin-resistant Staphylococcus aureus assessed as susceptible isolates by agar dilution method; assay type: functional
[22] = test system: Staphylococcus aureus; assay: Antimicrobial activity against methicillin-resistant Staphylococcus aureus assessed as susceptible isolates by agar dilution method; assay type: functional; how it was run: as §2
[23] = test system: Staphylococcus aureus; assay: Antimicrobial activity against Heterovancomycin-resistant Staphylococcus aureus assessed as susceptible isolates by agar dilution method; assay type: functional

Structure (SMILES)	MIC50 [2] [µg/mL]	MIC90 [2] [µg/mL]	MIC50 [6] [µg/mL]	MIC90 [6] [µg/mL]	MIC50 [8] [µg/mL]	MIC90 [8] [µg/mL]	MIC50 [9] [µg/mL]	MIC90 [9] [µg/mL]	MIC50 [10] [µg/mL]	Activity [11] [%]	MIC50 [12] [µg/mL]	MIC90 [12] [µg/mL]	MIC50 [14] [µg/mL]	MIC90 [14] [µg/mL]	MIC50 [15] [µg/mL]	MIC90 [15] [µg/mL]	MIC50 [16] [µg/mL]	MIC90 [16] [µg/mL]	MIC50 [18] [µg/mL]	MIC90 [18] [µg/mL]	further results
CC(=O)NC[C@H]1CN(c2ccc(N3CCOCC3)c(F)c2)C(=O)O1 [LINEZOLID]	1 (≈ 2.96 µM)	2 (≈ 5.93 µM)	1 (≈ 2.96 µM)	2 (≈ 5.93 µM)	0.06 (≈ 0.178 µM)	0.12 (≈ 0.356 µM)	1 (≈ 2.96 µM)	2 (≈ 5.93 µM)	1 (≈ 2.96 µM)	100	2 (≈ 5.93 µM)	2 (≈ 5.93 µM)	1 (≈ 2.96 µM)	2 (≈ 5.93 µM)	1 (≈ 2.96 µM)	2 (≈ 5.93 µM)	1 (≈ 2.96 µM)	1 (≈ 2.96 µM)	1 (≈ 2.96 µM)	2 (≈ 5.93 µM)	Activity [1]: 100%; MIC [2]: 1 µg/mL (≈ 2.96 µM); Activity [3]: 100%; Activity [4]: 100%; Activity [5]: 100%; Activity [7]: 100%; MIC [9]: 1 µg/mL (≈ 2.96 µM); MIC [12]: 2 µg/mL (≈ 5.93 µM); MIC50 [13]: 2 µg/mL (≈ 5.93 µM); MIC90 [13]: 2 µg/mL (≈ 5.93 µM); MIC [14]: 1 µg/mL (≈ 2.96 µM); MIC50 [17]: 2 µg/mL (≈ 5.93 µM); MIC90 [17]: 2 µg/mL (≈ 5.93 µM); MIC50 [19]: 2 µg/mL (≈ 5.93 µM); MIC90 [19]: 2 µg/mL (≈ 5.93 µM); Activity [20]: 100%
COc1c(N2C[C@@H]3CCCN[C@@H]3C2)c(F)cc2c(=O)c(C(=O)O)cn(C3CC3)c12 [MOXIFLOXACIN]	0.25 (≈ 0.623 µM)	0.5 (≈ 1.25 µM)	0.25 (≈ 0.623 µM)	0.25 (≈ 0.623 µM)	1 (≈ 2.49 µM)	8 (≈ 19.9 µM)	0.25 (≈ 0.623 µM)	0.5 (≈ 1.25 µM)	0.25 (≈ 0.623 µM)	92	0.5 (≈ 1.25 µM)	1 (≈ 2.49 µM)	4 (≈ 9.96 µM)	4 (≈ 9.96 µM)	8 (≈ 19.9 µM)	8 (≈ 19.9 µM)	0.25 (≈ 0.623 µM)	0.5 (≈ 1.25 µM)	0.25 (≈ 0.623 µM)	8 (≈ 19.9 µM)	Activity [1]: 100%; Activity [21]: 0%; MIC [2]: 0.25 µg/mL (≈ 0.623 µM); Activity [22]: 4%; Activity [23]: 8%; MIC [9]: 0.25 µg/mL (≈ 0.623 µM); MIC [12]: 0.5 µg/mL (≈ 1.25 µM); MIC [15]: 8 µg/mL (≈ 19.9 µM); MIC [16]: 0.25 µg/mL (≈ 0.623 µM); MIC [19]: 0.25 µg/mL (≈ 0.623 µM); MIC50 [19]: 0.25 µg/mL (≈ 0.623 µM); MIC90 [19]: 0.5 µg/mL (≈ 1.25 µM); Activity [20]: 55%
COc1cc(Cc2cnc(N)nc2N)cc(OC)c1OC [TRIMETHOPRIM]	0.5 (≈ 1.72 µM)	1 (≈ 3.44 µM)	1 (≈ 3.44 µM)	4 (≈ 13.8 µM)	16 (≈ 55.1 µM)	16 (≈ 55.1 µM)	1 (≈ 3.44 µM)	1 (≈ 3.44 µM)	4 (≈ 13.8 µM)	92	0.06 (≈ 0.207 µM)	0.06 (≈ 0.207 µM)	1 (≈ 3.44 µM)	16 (≈ 55.1 µM)	1 (≈ 3.44 µM)	32 (≈ 110 µM)	0.5 (≈ 1.72 µM)	1 (≈ 3.44 µM)	16 (≈ 55.1 µM)	32 (≈ 110 µM)	Activity [21]: 71%; Activity [22]: 80%; Activity [23]: 80%; MIC [10]: < 0.008 µg/mL; MIC50 [13]: 0.25 µg/mL (≈ 0.861 µM); MIC90 [13]: 32 µg/mL (≈ 110 µM); MIC50 [17]: 1 µg/mL (≈ 3.44 µM); MIC90 [17]: 2 µg/mL (≈ 6.89 µM); MIC50 [19]: 1 µg/mL (≈ 3.44 µM); MIC90 [19]: 1 µg/mL (≈ 3.44 µM); Activity [20]: 48%
